Converted amounts (≈) assume the structure as drawn. The source made the active and inactive calls. The rule behind the calls is not given here.
Key:
[1] = biological target: T1, Proteinase-activated receptor 1 (Homo sapiens) (UniProt P25116); details: 0.316 uM
T1 sequence (whole entry): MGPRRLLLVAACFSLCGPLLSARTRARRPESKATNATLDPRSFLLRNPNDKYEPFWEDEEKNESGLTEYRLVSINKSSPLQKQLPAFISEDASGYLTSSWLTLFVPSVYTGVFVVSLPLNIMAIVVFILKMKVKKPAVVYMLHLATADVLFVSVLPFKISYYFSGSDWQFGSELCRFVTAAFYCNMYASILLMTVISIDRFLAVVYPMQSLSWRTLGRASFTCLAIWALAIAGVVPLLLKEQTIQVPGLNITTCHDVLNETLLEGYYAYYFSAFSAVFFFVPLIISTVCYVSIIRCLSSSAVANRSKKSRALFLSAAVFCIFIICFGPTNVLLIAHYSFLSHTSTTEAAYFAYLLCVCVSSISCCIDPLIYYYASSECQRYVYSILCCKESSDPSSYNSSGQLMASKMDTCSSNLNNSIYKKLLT

[2] = biological target: T1, Proteinase-activated receptor 1 (Homo sapiens); test: Reversible inhibition of PAR1 in human EAhy926 cells assessed as reduction in TFLLRN-NH2-induced intracellular calcium mobilization at 10 uM incubated for 15 mins and washed in buffer followed by TFLLRN-NH2 addition by Fluo-4-AM dye based fluorescence assay relative to control; assay type: functional, cell-based
[3] = biological target: Proteinase-activated receptor 2 (Homo sapiens) (UniProt P55085); test: Negative allosteric modulation of PAR2 in human EAhy926 cells assessed as reduction in SLIGKV-NH2-induced intracellular calcium mobilization at 0.316 to 10 uM incubated for 15 mins followed by TFLLRN-NH2 addition by Fluo-4-AM dye based fluorescence assay relative to control; assay type: functional, cell-based
[4] = biological target: T1, Proteinase-activated receptor 1 (Homo sapiens); test: Negative allosteric modulation of PAR1 in human EAhy926 cells assessed as reduction in TFLLRN-NH2-induced intracellular calcium mobilization at 10 uM incubated for 15 mins followed by TFLLRN-NH2 addition by Fluo-4-AM dye based fluorescence assay relative to control; assay type: functional, cell-based
Outline: (§1)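 Adherent EA.hy926 endothelial cells in 96-well format, intracellular Ca2+ mobilization triggered by PAR1 agonist TFLLRN-NH2 at 5 µM; single-point % inhibition at 10 µM (n = 4 wells, SEM); 7-point concentration-response curves, 3 wells per concentration, pIC50 from 4-variable non-linear regression; average IC50 ± SEM over independent assays.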

[5] = biological target: T2, Proteinase-activated receptor 1 (Homo sapiens, UniProt P25116); test: Negative allosteric modulation of PAR1 in human EAhy926 cells assessed as reduction in TFLLRN-NH2-induced intracellular calcium mobilization incubated for 15 mins followed by TFLLRN-NH2 addition by Fluo-4-AM dye based fluorescence assay; assay type: functional, cell-based
T2 sequence (P25116 whole entry): T1 sequence (whole entry)
Outline: as §1

[6] = biological target: Translocator protein (Rattus norvegicus) (UniProt P16257); test: Inhibition of rat PBR at 10 uM
[7] = Solubility in 2.5% DMSO; assay type: physicochemical
Outline: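 Kinetic aqueous solubility assay with 2.5% DMSO.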

[8] = biological target: Sodium-dependent noradrenaline transporter (Homo sapiens) (UniProt P23975); test: Inhibition of NET receptor (unknown origin) at 10 uM
HepG2 = test: Cytotoxicity against human HepG2 cells assessed as reduction in cell viability; assay type: cell-based
Outline: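 Human HepG2 cells; cytotoxicity reported as CC50.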

[9] = Stability in human plasma at 20 uM measured at 4 hrs by LC-MS analysis; assay type: ADME, cell-free
Outline: (§2)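 Compound incubated in mouse or human plasma; % parent remaining at 4 h.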

HUVEC (human) = test: Antiinflammatory activity in human HUVEC cells assessed as inhibition of TNFalpha-induced TF expression at 10 uM preincubated for 1 hr followed by TNFalpha addition and measured after 3 hrs by qPCR analysis
Platelet = test: Antiplatelet activity in human washed platelets assessed as inhibition of SFLLRN-NH2-induced platelet aggregation at 10 uM incubated for 2 mins followed by SFLLRN-NH2 addition and monitored for 5 mins by lumi-aggregometery
[10] = Stability in human microsomes for 1 hr; assay type: ADME, Microsome; details: read-out: Stability
Outline: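 Human liver microsomes, % remaining after 1 h.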

[11] = biological target: T1, Proteinase-activated receptor 1 (Homo sapiens); test: Negative allosteric modulation of PAR1 in human EAhy926 cells assessed as reduction in TFLLRN-NH2-induced intracellular calcium mobilization at 0.0316 to 3.16 uM incubated for 15 mins followed by TFLLRN-NH2 addition by Fluo-4-AM dye based fluorescence assay relative to control
[12] = Stability in mouse plasma at 20 uM measured at 4 hrs by LC-MS analysis; assay type: ADME, cell-free
Outline: as §2

[13] = biological target: T1, Proteinase-activated receptor 1 (Homo sapiens); test: Negative allosteric modulation of PAR1 in human EAhy926 cells assessed as reduction in TFLLRN-NH2-induced intracellular calcium mobilization at 31.6 uM incubated for 15 mins followed by TFLLRN-NH2 addition by Fluo-4-AM dye based fluorescence assay relative to control; assay type: functional, cell-based
[14] = biological target: T1, Proteinase-activated receptor 1 (Homo sapiens); test: Negative allosteric modulation of PAR1 in human EAhy926 cells assessed as reduction in TFLLRN-NH2-induced intracellular calcium mobilization incubated for 15 mins followed by TFLLRN-NH2 addition by Fluo-4-AM dye based fluorescence assay relative to control; assay type: functional, cell-based
Outline: as §1

[15] = biological target: Beta-3 adrenergic receptor (Homo sapiens) (UniProt P13945); test: Inhibition of beta3 adrenoceptor (unknown origin) at 10 uM by radio ligand binding assay
[16] = biological target: Beta-1 adrenergic receptor (Homo sapiens) (UniProt P08588); test: Inhibition of beta1 adrenoceptor (unknown origin) at 10 uM by radio ligand binding assay
[17] = Stability in human plasma at 10 uM measured at 4 hrs by LC-MS analysis; assay type: ADME, cell-free
Outline: as §2

[18] = Stability in mouse plasma at 10 uM measured at 4 hrs by LC-MS analysis; assay type: ADME, cell-free
Outline: as §2

Proteinase-activated receptor 2 (Homo sapiens), sequence (P55085 whole entry): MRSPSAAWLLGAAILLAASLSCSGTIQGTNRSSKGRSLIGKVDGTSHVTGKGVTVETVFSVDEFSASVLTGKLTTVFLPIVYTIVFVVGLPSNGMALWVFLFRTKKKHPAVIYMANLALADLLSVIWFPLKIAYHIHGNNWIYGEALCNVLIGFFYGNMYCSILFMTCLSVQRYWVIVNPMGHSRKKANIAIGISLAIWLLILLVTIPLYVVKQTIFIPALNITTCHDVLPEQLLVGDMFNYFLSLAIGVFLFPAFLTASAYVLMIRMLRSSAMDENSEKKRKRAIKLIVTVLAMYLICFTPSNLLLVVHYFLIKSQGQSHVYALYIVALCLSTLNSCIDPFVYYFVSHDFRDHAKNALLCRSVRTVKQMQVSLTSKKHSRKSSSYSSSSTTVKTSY
Translocator protein (Rattus norvegicus), sequence (P16257 whole entry, looked up): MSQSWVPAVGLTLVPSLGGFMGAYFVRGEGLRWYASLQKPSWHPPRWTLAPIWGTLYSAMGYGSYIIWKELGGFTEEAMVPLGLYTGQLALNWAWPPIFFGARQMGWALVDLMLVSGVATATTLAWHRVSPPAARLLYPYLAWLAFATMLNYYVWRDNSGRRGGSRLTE
Beta-1 adrenergic receptor (Homo sapiens), sequence (P08588 whole entry, looked up): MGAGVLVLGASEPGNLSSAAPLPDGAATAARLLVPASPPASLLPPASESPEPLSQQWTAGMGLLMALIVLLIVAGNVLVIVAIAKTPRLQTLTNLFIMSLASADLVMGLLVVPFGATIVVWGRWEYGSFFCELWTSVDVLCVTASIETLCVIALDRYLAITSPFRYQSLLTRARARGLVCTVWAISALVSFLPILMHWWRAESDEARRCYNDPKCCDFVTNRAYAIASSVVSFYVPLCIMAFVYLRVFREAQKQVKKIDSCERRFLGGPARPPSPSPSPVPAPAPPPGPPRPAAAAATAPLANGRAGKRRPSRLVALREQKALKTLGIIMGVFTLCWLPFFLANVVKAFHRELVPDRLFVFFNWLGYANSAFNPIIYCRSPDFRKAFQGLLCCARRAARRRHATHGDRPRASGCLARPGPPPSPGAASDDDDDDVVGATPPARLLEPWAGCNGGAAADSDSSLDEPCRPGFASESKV
Beta-3 adrenergic receptor (Homo sapiens), sequence (P13945 whole entry, looked up): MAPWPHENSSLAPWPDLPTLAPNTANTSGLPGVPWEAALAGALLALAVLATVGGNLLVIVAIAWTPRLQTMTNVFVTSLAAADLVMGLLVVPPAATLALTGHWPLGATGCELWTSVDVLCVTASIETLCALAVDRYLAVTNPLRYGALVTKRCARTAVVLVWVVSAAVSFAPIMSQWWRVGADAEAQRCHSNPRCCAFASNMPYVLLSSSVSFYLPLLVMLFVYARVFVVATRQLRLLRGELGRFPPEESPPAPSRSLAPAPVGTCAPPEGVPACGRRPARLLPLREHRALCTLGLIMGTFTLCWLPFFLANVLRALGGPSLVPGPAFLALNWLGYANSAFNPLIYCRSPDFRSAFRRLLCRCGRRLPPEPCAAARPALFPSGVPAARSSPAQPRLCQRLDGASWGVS
Sodium-dependent noradrenaline transporter (Homo sapiens), sequence (P23975 whole entry): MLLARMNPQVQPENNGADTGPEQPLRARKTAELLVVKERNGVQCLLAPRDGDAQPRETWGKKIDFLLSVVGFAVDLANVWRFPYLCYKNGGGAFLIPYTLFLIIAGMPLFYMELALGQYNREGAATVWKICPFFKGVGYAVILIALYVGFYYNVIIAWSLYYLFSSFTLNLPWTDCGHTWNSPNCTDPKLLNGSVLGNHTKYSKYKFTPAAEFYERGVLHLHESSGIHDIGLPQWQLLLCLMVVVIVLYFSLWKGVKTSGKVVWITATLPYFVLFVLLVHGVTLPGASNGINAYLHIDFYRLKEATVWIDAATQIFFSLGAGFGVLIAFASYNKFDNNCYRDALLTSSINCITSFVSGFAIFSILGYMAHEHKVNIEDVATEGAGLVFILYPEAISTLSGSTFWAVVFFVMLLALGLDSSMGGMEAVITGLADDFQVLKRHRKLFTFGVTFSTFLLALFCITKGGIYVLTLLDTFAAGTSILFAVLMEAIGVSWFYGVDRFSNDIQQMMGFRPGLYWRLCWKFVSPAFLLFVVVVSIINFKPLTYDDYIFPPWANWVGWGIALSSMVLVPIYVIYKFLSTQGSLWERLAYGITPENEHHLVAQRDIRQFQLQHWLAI

CCOC(=O)N[C@@H]1CC[C@@H]2[C@@H](C1)C[C@H]1C(=O)O[C@H](C)[C@H]1[C@H]2/C=C/c1ccc(-c2cccc(F)c2)cn1
inhibition [1]: > 75%
inhibition [2]: inactive
inhibition [3]: inactive

CCC(C)C(=O)Nc1cccc(NC(=O)c2ccccc2Br)c1 (stereo not drawn)
inhibition [4]: 27%

O=C(CC(F)(F)F)Nc1cccc(NC(=O)c2ccccc2Br)c1
IC50 ([5]; read-out: IC50): 380 nM
inhibition [2]: Active
inhibition [4]: 88%
inhibition [3]: inactive

CC(C)(C)OC(=O)N1CCC[C@@H]1C(=O)Nc1cccc(NC(=O)c2ccccc2Br)c1
inhibition [4]: 65%

O=C(Nc1cccc(NC(=O)c2ccccc2Br)c1)c1cnco1
inhibition [6]: 67%
solubility kinetic [7]: 17 µM (≈ 6.57 µg/mL)
inhibition [8]: 31%
CC50 (HepG2): > 150000 nM
IC50 ([5]; read-out: IC50): 370 nM
Stability [9]: 97%
inhibition [2]: Active
inhibition [4]: 90%
inhibition (HUVEC (human)): Active
inhibition at 10 µM (Platelet): 100%
remaining at 1 h [10]: 99%
inhibition [11]: Active
Stability [12]: 32%
inhibition [3]: inactive

O=C(Nc1cccc(NC(=O)c2ccccc2Br)c1)c1cocn1
IC50 ([5]; read-out: IC50): 420 nM
inhibition [2]: Active
inhibition [4]: 82%
inhibition [13]: 50%
inhibition [3]: inactive

COCCC(=O)Nc1cccc(NC(=O)c2ccccc2Br)c1
inhibition [4]: 39%

CC(C)[C@H](O)C(=O)Nc1cccc(NC(=O)c2ccccc2Br)c1
inhibition [4]: 48%

COC(C)C(=O)Nc1cccc(NC(=O)c2ccccc2Br)c1 (stereo not drawn)
inhibition [4]: 58%

COC(=O)CC(=O)Nc1cccc(NC(=O)c2ccccc2Br)c1
inhibition [4]: 11%

CCCNC(=O)c1cccc(NC(=O)c2ccccc2Br)c1
inhibition [14]: 50%
IC50 ([5]; read-out: IC50): 220 nM
inhibition [4]: 63%

CC(C)(C)OC(=O)N1CCC[C@H]1C(=O)Nc1cccc(NC(=O)c2ccccc2Br)c1
inhibition [4]: -8%

CCC(=O)Nc1cccc(NC(=O)c2ccccc2Br)c1
inhibition [4]: 54%

CCOC(=O)Nc1cccc(NC(=O)c2ccccc2Br)c1
inhibition [4]: 60%

CC(C)[C@@H](O)C(=O)Nc1cccc(NC(=O)c2ccccc2Br)c1
inhibition [4]: 25%

O=C(Nc1cccc(NC(=O)C2CCCO2)c1)c1ccccc1Br (stereo not drawn)
inhibition [4]: 42%

O=C(Nc1cccc(NC(=O)C2CCCC2)c1)c1ccccc1Br
inhibition [4]: 65%

CCC(O)C(=O)Nc1cccc(NC(=O)c2ccccc2Br)c1 (stereo not drawn)
inhibition [4]: 21%

COCCNc1cccc(NC(=O)c2ccccc2Br)c1
inhibition [4]: 43%

CN(C)CC(=O)Nc1cccc(NC(=O)c2ccccc2Br)c1
inhibition [4]: 3%

CC(C)CC(=O)Nc1cccc(NC(=O)c2ccccc2Br)c1
inhibition [4]: 82%

CCCCOc1cccc(NC(=O)c2ccccc2Br)c1
inhibition [4]: 57%

CCCNCc1cccc(NC(=O)c2ccccc2Br)c1
inhibition [4]: 17%

COC(=O)Nc1cccc(NC(=O)c2ccccc2Br)c1
inhibition [4]: 42%

CCCC(=O)Nc1cccc(NC(=O)c2ccccc2Br)c1
inhibition [6]: 84%
inhibition [15]: 32%
inhibition [16]: 49%
solubility kinetic [7]: 24 µM (≈ 8.67 µg/mL)
Stability [17]: 79%
CC50 (HepG2): > 150000 nM
IC50 ([5]; read-out: IC50): 570 nM
Stability [18]: < 1%
inhibition [2]: Active
inhibition (HUVEC (human)): Active
inhibition at 10 µM (Platelet): 100%
remaining at 1 h [10]: 99%
inhibition [3]: inactive

O=C(Nc1cccc(NC(=O)[C@@H]2CCCN2)c1)c1ccccc1Br
inhibition [4]: 4%

O=C(Nc1cccc(NC(=O)c2ccccc2Br)c1)c1ccccc1
inhibition [4]: 58%

C#CCCC(=O)Nc1cccc(NC(=O)c2ccccc2Br)c1
IC50 ([5]; read-out: pIC50 (converted)): > 10000 nM

O=C(Nc1cccc(NC(=O)[C@H]2CCCN2)c1)c1ccccc1Br
inhibition [4]: 63%

CCCN(CCC)c1cccc(NC(=O)c2ccccc2Br)c1
inhibition [4]: 13%

COCC(=O)Nc1cccc(NC(=O)c2ccccc2Br)c1
inhibition [4]: 38%

CCCCNc1cccc(NC(=O)c2ccccc2Br)c1
inhibition [2]: Active
inhibition [4]: 85%
inhibition [3]: inactive

NC(=O)CC(=O)Nc1cccc(NC(=O)c2ccccc2Br)c1
inhibition [4]: 36%

O=C(O)CC(=O)Nc1cccc(NC(=O)c2ccccc2Br)c1
inhibition [4]: 37%

O=C(Nc1cccc(NC(=O)c2ccccc2Br)c1)c1ccco1
IC50 ([5]; read-out: IC50): 320 nM
inhibition [2]: Active
inhibition [4]: 92%
inhibition [3]: inactive

CCCCC(=O)Nc1cccc(NC(=O)c2ccccc2Br)c1
inhibition [4]: 23%

O=C(Nc1cccc(NC(=O)C2CCOC2)c1)c1ccccc1Br (stereo not drawn)
inhibition [4]: 44%
